Screening data from PubChem.
PHOSPHO1 block: PubChem AID 1565. recombinant PHOSPHO1, absorbance phosphatase assay. 290,000 compounds, 1.1% hits. inhibition, % at 13.3 µM; in the data active means inhibition above about 60%
UBC13 polyUb: UBC13 polyubiquitin chain formation inhibitors, primary screen, biochemical, TR-FRET, uHTS | Ubiquitin-conjugating enzyme E2 N (Homo sapiens), P61088 | inhibition, % at 20 µM | 330,000 compounds, 0.47% hits | AID 485273, 2010; in the data active means inhibition above about 45%, passing the limit was not always enough
Target sequence (P61088 whole entry, looked up): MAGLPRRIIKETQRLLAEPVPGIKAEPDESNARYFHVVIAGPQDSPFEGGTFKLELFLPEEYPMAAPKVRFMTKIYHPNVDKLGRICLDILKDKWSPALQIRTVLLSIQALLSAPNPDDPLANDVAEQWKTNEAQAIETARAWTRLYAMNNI
procasp7 counter: procaspase-7 activators, primary screen, counter-screen for procaspase-3 activator project, biochemical, absorbance, HTS, human; Caspase-7 (Homo sapiens), P55210; recombinant procaspase-7, Ac-DEVD-pNA absorbance 405 nm; D23A/D198A/D206A triple mutant, cannot self-cleave; scale: DMSO 0, 5 µM enzyme 100; activation, % at 8.5 µM; 330,000 compounds, 0.093% hits; AID 463210, 2010;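 active means percent activation above the screen-wide mean plus 3 SD, cut at about 25% in these data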
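signal = Epi-absorbance of released pNA at 405 nm, two timepoints | assay system = Uncleavable procaspase-7 mutant enzyme | reagent = Ac-DEVD-pNA substrate, 400 µM as added | times = 1 h enzyme–compound preincubation and 2 h substrate reaction, both 25 °C | benchmarks = low DMSO alone, high DMSO plus 5 µM PC-7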
IDE cell activ: human IDE activators in live cells, primary screen, fluorescence polarization, HEK cells, FAbeta-B substrate; AID 493087, 2011; FAbeta-B cleavage; 0% vehicle, 100% cell-free pure enzyme wells; Insulin-degrading enzyme (Homo sapiens), P14735; 340,000 compounds, 0.073% hits; activation, % at 5.96 µM;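 active means activation above the mean of all tested compounds plus 3 SD, set per screening campaign, cut at about 17% in these data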
IDE cell inh: human IDE inhibitors in live cells, primary screen, fluorescence polarization, HEK cells, FAbetaB substrate | inhibition, % at 5.59 µM | AID 434962, 2010 | 320,000 compounds, 0.41% hits | Insulin-degrading enzyme (Homo sapiens), P14735 | FAbetaB cleavage;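 active means percent inhibition above the average of all tested compounds plus 3 SD, set per screening campaign, cut at about 16% in these data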;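 further: IDE supplied by intact live HEK cells; FP after avidin binding of uncleaved biotin substrate so inhibition keeps polarization high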
procasp3 activ: activators of human procaspase-3 D3A mutant, primary screen, biochemical, absorbance, PC-3 D3A mutant, single concentration; recombinant procaspase-3 D3A, Ac-DEVD-pNA absorbance 405 nm; 330,000 compounds, 0.11% hits; activation, % at 8.5 µM;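 active means activation above the mean of all tested compounds plus 3 SD, cut at about 21% in these data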
Target sequence (P42574 whole entry D9A/D28A/D175A): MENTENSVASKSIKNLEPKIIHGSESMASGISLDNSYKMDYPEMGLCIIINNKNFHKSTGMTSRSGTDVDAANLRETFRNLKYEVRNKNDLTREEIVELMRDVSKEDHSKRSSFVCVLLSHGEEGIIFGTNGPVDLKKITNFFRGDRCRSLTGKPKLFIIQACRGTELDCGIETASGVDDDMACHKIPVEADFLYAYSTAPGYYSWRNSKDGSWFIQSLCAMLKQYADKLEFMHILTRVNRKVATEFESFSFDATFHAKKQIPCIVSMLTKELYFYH
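Assay system – Procaspase-3 D3A mutant · Benchmarks – DMSO low control, extra-enzyme high control · Technique – 405 nm absorbance of p-nitroaniline, reads at 0 and 120 min · Doses – 8.5 µM nominal · Measure – % activation between DMSO and enzyme-spiked controls · Also added – Ac-DEVD-pNA chromogenic peptide substrate · Schedule – 1 h compound preincubation, 2 h substrate hydrolysis at 25 °C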
Casp3 counter: CASP3 inhibitor validation, counterassay for project on UBE2N polyubiquitination blockers, biochemical, one dose. shares compounds with UBC13 polyUb. Recombinant caspase-3, Caspase-Glo 3/7 luminescence, 60 min. inhibition, % at 20 µM. 1,400 compounds, 4% hits. AID 488856, 2010;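 active means mean inhibition across replicates above about 26%, limit read from the data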
UBC13 confirm: UBC13 polyubiquitination inhibitors, single-point retest, confirmation, biochemical, TR-FRET, single concentration; inhibition, % at 10 µM; 1,400 compounds, 68% hits; shares compounds with UBC13 polyUb; in the data active means inhibition above about 45%
Each line names hits and unclear results; the compound was inactive in the other large screens (follow-up assays come after a bar, where shown). Hits are enriched below; roughly 1.9% of the tested compounds scored in any of these assays.

O=C(COc1cc2oc(=O)c3c(c2cc1Cl)CCC3)NCCCn1ccnc1	none
O=C(CSc1nc2ccccc2c(=O)n1-c1ccccc1)NCC1CCCO1 (stereo unspecified)	none
NC(=O)c1nsc(C(=O)N(CCc2ccccc2)C(C(=O)NC2CCCC2)c2ccco2)c1N (stereo unspecified)	none
COc1ccccc1/C=C(/NC(=O)c1ccccc1)C(=O)NCCCn1ccnc1	none
COc1cccc(CCNC(=O)C2CCCN(c3ncnc4c3nc3n4CCCCC3)C2)c1OC (stereo unspecified)	none
COc1ccc(N(C(=O)c2snc(C(N)=O)c2N)C(C(=O)NC2CCCC2)c2cccs2)cc1OC (stereo unspecified)	UBC13 polyUb 64.4 | Casp3 counter inactive | UBC13 confirm inactive
c1coc(-c2nc(-c3ccco3)c(-c3ccco3)nc2-c2ccco2)c1	PHOSPHO1 block 68, UBC13 polyUb 77 | Casp3 counter inactive | UBC13 confirm 64
Cc1cc(NC(=O)Cn2c(=O)n(CCCCC(=O)NC3CCN(Cc4ccccc4)CC3)c(=O)c3ccccc32)n[nH]1	UBC13 polyUb 52 (no result: IDE cell activ) | Casp3 counter inactive | UBC13 confirm 48
CNCCC(Oc1ccc(C(F)(F)F)cc1)c1ccccc1 (stereo unspecified)	UBC13 polyUb 50 | Casp3 counter inactive | UBC13 confirm inactive
O=C(CN1CCN(CC(=O)Nc2ccc(F)cc2)CC1)NCC1(N2CCOCC2)CCCCC1	none (no result: PHOSPHO1 block)
CCOc1cc(C2C(C#N)=C(N)Oc3n[nH]c(-c4ccccc4)c32)ccc1O (stereo unspecified)	UBC13 polyUb 83 | Casp3 counter inactive | UBC13 confirm 100
O=c1ccc(-c2ccc(S(=O)(=O)N3CCN(c4ccccc4)CC3)o2)n[nH]1	none
NC(=O)CCn1c(C(=O)c2cc(Cl)c(N)c(Cl)c2)c2ccccc2[n+]1[O-]	UBC13 polyUb 61.5 | Casp3 counter inactive | UBC13 confirm 65.2
Cc1nnc(NC(=O)c2ccc(S(=O)(=O)N(C)c3ccccc3)cc2)s1	none (no result: PHOSPHO1 block)
O=C(c1ccc(-c2cc(O)c3ncccc3c2)cc1)N1CCNCC1	UBC13 polyUb 114 (no result: PHOSPHO1 block) | Casp3 counter inactive | UBC13 confirm 117
CN(C)CCCN(C(=O)c1ccc(S(=O)(=O)N2CCc3ccccc3C2)cc1)c1nc2ccc(F)cc2s1	UBC13 polyUb 55 | Casp3 counter inactive | UBC13 confirm 99
COc1ccccc1-n1c(C)c(C(=O)O)c2cc(OC)c3ccccc3c21	none
Cc1cc(C(=O)CSc2nnc(-c3ccccc3)o2)c(C)n1CC1COc2ccccc2O1 (stereo unspecified)	none
O=C(Cn1ccc(=O)[nH]c1=O)Nc1ccc(O)c([N+](=O)[O-])c1	none (no result: PHOSPHO1 block, UBC13 polyUb, procasp7 counter, IDE cell inh, procasp3 activ)
C#CCOCCOCCOCCNc1nc(N2CCN(C(=O)[C@H](Cc3cc4ccccc4[nH]3)n3cc([C@@H](N)CC(C)C)nn3)CC2)nc(N2CCN(C(=O)[C@H](Cc3cc4ccccc4[nH]3)n3cc([C@@H](N)CC(C)C)nn3)CC2)n1	UBC13 polyUb 106 | Casp3 counter inactive | UBC13 confirm 105
Cc1ccc(CSc2nnc([C@@H]3CCCN3C(=O)OC(C)(C)C)o2)cc1	none
C#CCOCCOCCOCCNc1nc(N2CCN(C(=O)[C@H](Cc3cc4ccccc4[nH]3)n3cc([C@@H](N)C(C)CC)nn3)CC2)nc(N2CCN(C(=O)[C@H](Cc3cc4ccccc4[nH]3)n3cc([C@@H](N)Cc4ccc(O)cc4)nn3)CC2)n1 (stereo partly specified)	UBC13 polyUb 124 (no result: IDE cell activ) | Casp3 counter inactive | UBC13 confirm 119
O=C(Cn1nc(CNc2ccc(Br)cc2)[n+]2c1CCCCC2)c1ccc([N+](=O)[O-])cc1	UBC13 polyUb 52 | Casp3 counter inactive | UBC13 confirm 46
COc1ccccc1C(=O)OCC(=O)Nc1cccc(S(=O)(=O)N2CCCC2)c1	none (no result: PHOSPHO1 block, procasp7 counter, IDE cell inh, procasp3 activ)
COc1cc(-c2nnc(SCC(=O)c3cc(C)n(CC4CCCO4)c3C)o2)cc(OC)c1OC (stereo unspecified)	none
Cc1c(Br)c(C(=O)NNC(=O)c2ccc(C(C)(C)C)cc2)nn1C	UBC13 polyUb 56.2 | Casp3 counter inactive | UBC13 confirm 57.3
Cc1cccc2sc(N(CCN3CCOCC3)C(=O)CCS(=O)(=O)c3ccccc3)nc12	UBC13 polyUb 58.8 (no result: PHOSPHO1 block) | Casp3 counter inactive | UBC13 confirm 79.0
CCCc1cc(C(=O)NNC(=S)NCC2CCCO2)cs1 (stereo unspecified)	none
CCOC(=O)CSc1nnc(-c2ccccc2NC(=O)c2ccccc2)o1	none
O=C(NCc1ccco1)c1ccc(CS(=O)Cc2ccc(Cl)cc2)o1 (stereo unspecified)	none
CN1CCc2c(sc(/N=C/c3c[nH]c4ccccc34)c2C(N)=O)C1	UBC13 polyUb 85 (no result: IDE cell activ) | Casp3 counter inactive | UBC13 confirm inactive
COc1ccc(N(C(=O)c2snc(C(N)=O)c2N)C(C(=O)NC2CCCC2)c2ccco2)cc1 (stereo unspecified)	UBC13 polyUb 82 | Casp3 counter inactive | UBC13 confirm 90
CCCCN(CC)CCCNC(=O)c1cc2c(=O)[nH]c3ccccc3c2s1	none
Cc1ccc2c(c1)nnn2C1CCN(CC(=O)Nc2ccccc2N2CCOCC2)CC1	none
CCCCn1c(N)c(N(CCOC)C(=O)CSc2nnc(-c3ccco3)n2CC)c(=O)[nH]c1=O	none (no result: PHOSPHO1 block)
CCS(=O)(=O)N1CCC(C(=O)Nc2cccc(F)c2)CC1	none
COC1OC2COC(c3ccccc3)OC2C2OC12 (stereo unspecified)	none (no result: PHOSPHO1 block, UBC13 polyUb, procasp7 counter, IDE cell inh, procasp3 activ)
Cc1ccccc1CNC(=O)CCCC(=O)n1nc(C)c2ccccc21	UBC13 polyUb 45.7 | Casp3 counter inactive | UBC13 confirm 62.9
c1ccc(N2CCN(C3CC4CCC3C4)CC2)cc1 (stereo unspecified)	none (no result: PHOSPHO1 block)
CCc1ccc(C(=O)Nn2c(C)nc3ccccc3c2=O)cc1	UBC13 polyUb 60 | Casp3 counter inactive | UBC13 confirm 64
O=C1CC(c2ccc(F)cc2)C(n2cncn2)C(O)=C1C1NCCc2ccccc21 (stereo unspecified)	UBC13 polyUb 53.5 | Casp3 counter inactive | UBC13 confirm inactive
